Assay results: ChEMBL document CHEMBL1148778, “Synthesis and characterization of nonsteroidal glucocorticoid receptor modulators for multiple myeloma” (J Med Chem, 2007)

Legend:
[1] = biological target: T1, Mineralocorticoid receptor (Homo sapiens, UniProt P08235); test: Binding affinity to MR
T1 sequence (P08235 whole entry): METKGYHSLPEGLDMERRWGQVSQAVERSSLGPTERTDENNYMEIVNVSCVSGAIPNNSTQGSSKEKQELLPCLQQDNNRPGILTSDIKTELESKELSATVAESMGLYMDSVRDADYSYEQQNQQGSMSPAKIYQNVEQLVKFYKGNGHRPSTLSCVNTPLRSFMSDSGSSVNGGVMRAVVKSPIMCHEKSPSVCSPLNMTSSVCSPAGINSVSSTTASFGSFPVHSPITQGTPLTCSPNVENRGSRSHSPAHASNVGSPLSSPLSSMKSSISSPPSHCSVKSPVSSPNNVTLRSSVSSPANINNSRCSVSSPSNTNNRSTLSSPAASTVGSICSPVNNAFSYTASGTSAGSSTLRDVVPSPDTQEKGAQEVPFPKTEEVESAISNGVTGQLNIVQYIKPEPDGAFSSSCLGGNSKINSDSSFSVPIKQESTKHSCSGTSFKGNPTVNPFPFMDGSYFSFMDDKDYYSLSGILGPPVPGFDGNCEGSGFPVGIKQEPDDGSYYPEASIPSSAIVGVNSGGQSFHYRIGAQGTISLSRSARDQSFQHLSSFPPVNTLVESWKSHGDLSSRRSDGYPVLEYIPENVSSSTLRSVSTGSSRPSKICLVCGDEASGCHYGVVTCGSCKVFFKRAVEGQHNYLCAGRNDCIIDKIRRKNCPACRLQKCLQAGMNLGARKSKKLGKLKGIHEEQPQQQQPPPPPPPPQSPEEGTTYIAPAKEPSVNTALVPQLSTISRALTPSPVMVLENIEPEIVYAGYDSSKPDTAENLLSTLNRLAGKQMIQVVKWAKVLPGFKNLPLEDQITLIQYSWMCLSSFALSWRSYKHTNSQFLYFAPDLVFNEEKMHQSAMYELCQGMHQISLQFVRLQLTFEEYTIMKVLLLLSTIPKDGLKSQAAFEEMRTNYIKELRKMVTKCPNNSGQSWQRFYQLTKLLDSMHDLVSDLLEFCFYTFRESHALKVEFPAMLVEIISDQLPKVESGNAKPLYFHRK
How it was run: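 Competitive binding assays on PR and MR. Values are means of at least three separate experiments, each with triplicate determinations, ± SEM. A value without SEM comes from a single determination.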

RPMI-8226 [2] = test: Inhibition of tumor growth in human RPMI8226 cells xenografted nude mouse at 3 mg/kg, po after 4 weeks relative to Dexamethasone; type: functional
RPMI-8226 [3] = test: Inhibition of tumor growth in human RPMI8226 cells xenografted nude mouse at 30 mg/kg, po after 4 weeks relative to Dexamethasone; type: functional
RPMI-8226 [4] = test: Inhibition of tumor growth in human RPMI8226 cells xenografted nude mouse at 100 mg/kg, po after 4 weeks relative to Dexamethasone; type: functional
RPMI-8226 [5] = test: Inhibition of tumor growth in human RPMI8226 cells xenografted nude mouse at 10 mg/kg, po after 4 weeks relative to Dexamethasone; type: functional
[6] = biological target: T2, Mineralocorticoid receptor (Homo sapiens) (UniProt P08235); test: Antagonist activity at mineralocorticoid receptor by MR activation assay; type: functional; parameters: scale not given: the % may be the effect or the level left
T2 sequence (whole entry): T1 sequence (P08235 whole entry)

[7] = biological target: T2, Mineralocorticoid receptor (Homo sapiens); test: Agonist activity at mineralocorticoid receptor by MR activation assay; type: functional

Row | SMILES | Ki [1] [nM] | Efficacy (RPMI-8226 [2]) [%] | Efficacy (RPMI-8226 [3]) [%] | Efficacy (RPMI-8226 [4]) [%] | Efficacy (RPMI-8226 [5]) [%] | Activity [6] [%] | Activity [7] [%]
1 | COc1c(O)ccc2c1-c1ccc3c(c1/C(=C/c1sccc1CO)O2)C(C)=CC(C)(C)N3 | 980 | 29 | 80 | 97 |  |  | 
2 | CO/N=C(\C)c1ccsc1/C=C1\Oc2ccc(O)c(OC)c2-c2ccc3c(c21)C(C)=CC(C)(C)N3 | 48 |  | 82 | 95 | 78 |  | 
3 | COCc1ccsc1/C=C1\Oc2ccc(O)c(OC)c2-c2ccc3c(c21)C(C)=CC(C)(C)N3 | 10 |  |  |  |  | 55 | 25
